DDE Tn6 FP inh = DD(E)-Tn6 binding inhibition, primary FP screen; P02675; Fibrin DD(E) TRITC-Tn6 fluorescence polarization displacement; inhibition, % at 8.3 µM; 370,000 tested, 0.21% active; AID 720509;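 active means inhibition above a per-campaign cutoff: mean of compounds within control limits plus 3 SD, cut at about 15% in these data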;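 further: 0% = median of all compound wells on the plate and 100% = blocking peptide control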
Target sequence (P02675 whole entry, looked up): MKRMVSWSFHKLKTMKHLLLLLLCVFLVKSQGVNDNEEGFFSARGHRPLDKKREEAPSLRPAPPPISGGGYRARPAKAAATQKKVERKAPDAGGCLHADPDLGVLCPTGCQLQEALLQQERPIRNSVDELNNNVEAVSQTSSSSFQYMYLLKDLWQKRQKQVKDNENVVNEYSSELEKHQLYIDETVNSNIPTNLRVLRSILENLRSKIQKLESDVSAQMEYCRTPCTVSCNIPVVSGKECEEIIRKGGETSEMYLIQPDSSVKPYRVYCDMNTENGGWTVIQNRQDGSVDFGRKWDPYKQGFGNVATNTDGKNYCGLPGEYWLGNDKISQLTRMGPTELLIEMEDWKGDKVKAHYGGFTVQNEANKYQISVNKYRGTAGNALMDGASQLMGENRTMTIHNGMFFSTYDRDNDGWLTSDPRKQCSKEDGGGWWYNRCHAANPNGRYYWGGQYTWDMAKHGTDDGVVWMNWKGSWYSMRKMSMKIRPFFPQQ
ARNT TACC3 PPI = ARNT/TACC3 interaction disruption. Q9Y6A5. AlphaScreen His-ARNT PAS-B/GST-TACC3 binding, luminescence; TACC3 fragment carries E629A point mutation. inhibition, % at 9.99 µM. 390,000 tested, 0.66% active. AID 623870;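 active means mean inhibition of replicates at least 50% and at least half of replicates each reaching 50%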;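 further: 0% = complete ARNT plus TACC3 wells and 100% = ARNT alone without TACC3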
CAL PDZ FP-1 = inhibitors of human CAL PDZ peptide binding | AID 504414 | inhibition, % at 20 µM | purified CAL PDZ, TMR-peptide fluorescence polarization, 1 h | 330,000 tested, 0.02% active | Q9HD26;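 active means highest replicate inhibition of at least 40%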;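 further: plate controls were DMSO neutral control wells for no effect and unlabeled competitor peptide control wells for full effect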
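Test system: purified CerCALP PDZ construct; Compound dosing: one concentration, 20 µM compound; Also added: TMR-labelled reporter peptide T*-PRC34 bound in PDZ groove; Read-out: inhibition from polarization loss; Controls: unlabelled peptide and DMSO controls; Signal: FP readout, S and P plane fluorescence; Incubation: 1 h at RT.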
CAL PDZ FP-2 = blocks peptide binding to the human CAL PDZ domain; Q9HD26; purified CAL PDZ, TMR-peptide fluorescence polarization, 1 h; inhibition, % at 24.9 µM; 300,000 tested, 0.92% active; AID 602252;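 active means mean inhibition of at least 30% with at least half of replicates also reaching 30%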;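 further: 0% = DMSO neutral control and 100% = excess unlabeled competitor peptide PRC23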
GRK2 aptamer HTS = human GRK2 inhibition via aptamer displacement | AID 488847 | bead flow cytometry, FAM-aptamer displacement from GRK2 | P25098 | 330,000 tested, 0.59% active | inhibition of aptamer binding, % at 10 µM;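 active means inhibition of aptamer binding above 40%, roughly 3 SD of noise, on plates passing a quality check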;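 further: median bead fluorescence of bound FAM aptamer so fluorescent compounds give negative values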
Tn7 DDE FP = disrupts Tn7 cyclic peptide binding to fibrin D-Dimer-E complex. P02675. FP displacement of FITC-Tn7 peptide from fibrin DD(E); 0% = median of compound wells per plate. inhibition, % at 8.3 µM. 370,000 tested, 0.13% active. AID 720508;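 active means inhibition above the mean of compounds falling within the control limits plus 3 SD of them, cut at about 14% in these data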;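 further: 0% = plate median of compound wells and 100% = 10 µM Aha-Tn7 peptide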
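Measure: % inhibition scaled between sample-field median and high-control FP; Test system: human fibrin DD(E); Quantity: 2 µM final DD(E) protein; Doses: one dose, 8.3 µM nominal; Schedule: compound with protein 10 min, then 3 h after probe, room temperature; Detection: fluorescence polarization; Medium: Tris buffer with calcium and detergent, pH 7.8.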
An asterisk follows results filed as active; . = not tested or not shown; + = active, no number. This is a sample that favours compounds with a hit; in the whole collection about 1.8% have one here.

SMILES	DDE Tn6 FP inh	ARNT TACC3 PPI	CAL PDZ FP-1	CAL PDZ FP-2	GRK2 aptamer HTS	Tn7 DDE FP
CCOC(=O)c1csc(Nc2nc3ccc(F)cc3s2)n1	-1.4	-12.0	0.1	39.3*	15.0	-0.7
N#C/C(=C\c1c(N2CCCCC2)nc2ccccn2c1=O)S(=O)(=O)c1ccccc1	-1.9	10.8	-6.2	54.6*	2.0	-1.5
Cc1cc(NC(=O)CSc2nnc(-c3ccc(O)cc3)o2)no1	-2.3	46.8*	-2.5	0.1	0.0	3.6
CC1CCCCC1NS(=O)(=O)CCNC(=O)c1ccccc1 (stereo not given)	1.6	-36.7	0.0	34.9*	1.0	0.1
CCN1/C(=C2\SC(=S)N(Cc3ccccc3)C2=O)Sc2ccccc21	-0.2	3.8	-0.1	-3.5	0.0	2.2
CCOC(=O)C1=C(CC)OC(N)=C(C#N)C1c1ccc(OC)c(OC)c1OC (stereo not given)	-4.6	15.1*	-0.9	.	0.0	2.0
C[C@H]1CN([C@@H](C)CO)C(=O)c2cccc(NS(=O)(=O)c3ccccc3)c2O[C@H]1CN(C)S(=O)(=O)c1ccccc1	.	-2.1	.	.	.	.
COc1ccc(-n2c(Cc3cc(=O)[nH]c(=O)[nH]3)nnc2SCC(=O)N2CCC(C)CC2)cc1	-3.3	.	-0.1	1.6	0.0	-4.2
COC(=O)c1ccc(S(=O)(=O)NCCc2ccccc2OC)n1C	-6.0	-2.6	-1.3	69.0*	0.0	1.0
CC(=O)Nc1ccccc1-c1ccc(C)o1	5.6	-6.7	-1.2	-1.8	4.0	-2.8
Cc1noc(C)c1S(=O)(=O)N(C)C[C@@H]1OCCCC[C@@H](C)Oc2ccc(NC(=O)C3CCCCC3)cc2C(=O)N([C@@H](C)CO)C[C@H]1C	.	-4.0	.	.	.	.
CC1=NN(c2ccccc2)C(=O)/C1=C/N(C)C	-0.4	16.4	-2.2	5.7	1.0	-2.0
Cc1cc(NC(=O)CSc2nnc(C)o2)no1	2.6	46.8*	-1.3	-4.8	2.0	-0.8
CO[C@@H]1CN(C)C(=O)c2cc(NS(=O)(=O)c3cn(C)cn3)ccc2OC[C@@H](C)N(CCC(F)(F)F)C[C@@H]1C	.	-30.5	.	.	.	.
COc1ccc(CCC(=O)Nc2ncc(C)s2)cc1OC	-0.4	11.1	-0.8	50.5*	0.0	-2.9
CCOC(=O)C1(C)Oc2ccccc2C(C(=O)OC)=C1C(=O)OC (stereo not given)	-0.6	0.6	-0.6	+	0.0	-8.6
O=C(COC(=O)c1ccc(S(=O)(=O)N2CCOCC2)cc1)NCc1ccccc1	-7.2	-0.5	-0.2	-1.3	7.0	0.1
CCOc1cc(NC(=O)C2CC2)c(OCC)cc1NC(=O)c1cccc(F)c1	-1.4	-5.1	-2.1	-6.3	1.0	-1.3
COc1ccc(CN2CCNC(=O)C2CC(=O)NC2CCCC2)cc1OC (stereo not given)	3.2	0.2	0.8	-3.0	0.0	-1.8
CO[C@H]1CN(C)C(=O)c2cc(NS(=O)(=O)c3c(C)noc3C)ccc2OC[C@H](C)NC[C@H]1C	.	-0.4	.	.	.	.
COc1ccc(NC(=O)Nc2ccc3c(c2)CC(=O)N([C@@H](C)CO)C[C@H](C)[C@@H](CN(C)C(=O)Nc2ccc(C(F)(F)F)cc2)O3)cc1	.	9.1	.	.	.	.
CCC(C)Nc1nc(-c2cccc(OC)c2O)nc2ccccc12 (stereo not given)	1.0	20.9	-0.1	.	4.0	5.0
CC(=O)N(C1=C(N)C(=O)c2ccccc2C1=O)c1ccccc1	2.5	12.1*	1.3	-1.7	2.0	1.1
COc1ccc(/C=C/C(=O)NC(=S)NNC(=O)c2cnccn2)cc1	8.3	61.4*	-0.1	-2.8	1.0	1.9
Cc1nnc(SCC(=O)Nc2nccs2)s1	2.1	-25.8	0.6	79.1*	2.0	3.9
SMILES	DDE Tn6 FP inh	ARNT TACC3 PPI	CAL PDZ FP-1	CAL PDZ FP-2	GRK2 aptamer HTS	Tn7 DDE FP
CC(=O)c1cc(C(=O)N2CCc3c([nH]c4ccccc34)C2CC(C)C)[nH]n1 (stereo not given)	1.7	14.8	-0.9	77.3*	0.0	2.2
Cc1ccc(NC(=O)c2nnn(-c3ccc4c(c3)OCCO4)c2N)cc1	7.0	-2.5	-1.4	.	2.0	0.1
O=C1CSC(=S)N1N=Cc1c(O)ccc2ccccc12	6.0	68.2*	-0.5	1.9	.	-17.9
COc1ccc(CCNC(=O)c2ccc(Br)cc2)cc1	-5.3	7.8	.	41.8*	0.0	6.3
COc1ccc(NC(=O)N2C[C@@H](O)COC[C@@H]3O[C@@H](CC(=O)N4CCOCC4)CC[C@H]32)cc1	.	-1.7	.	.	.	.
CNc1c(NS(=O)(=O)c2ccc(OC)c(Cl)c2)c(=O)oc2ccccc12	4.3	1.1	-2.1	-2.0	2.0	0.5
CCCNC(=O)C[C@@H]1CC[C@H]2[C@H](COc3ccc(NC(=O)NC(C)C)cc3C(=O)N2C)O1	.	3.1	.	.	.	.
O=Cc1coc2c(ccc3ccccc32)c1=O	.	.	.	.	80.0*	.
C[C@H]1CCCCO[C@H](CN(C)C(=O)c2ccncc2)[C@@H](C)CN([C@@H](C)CO)C(=O)c2cc(NC(=O)CCC(F)(F)F)ccc2O1	.	9.8	.	.	.	.
O=C(CCCOc1ccc(Br)cc1)NCCc1ccc(OC(F)F)cc1	-3.5	0.6	-0.4	-0.3	2.0	8.0
COc1ccc(Nc2ncc(C(=O)N3CCC(C(N)=O)CC3)c3ccccc23)cc1	1.7	-2.3	-1.3	71.5*	2.0	0.9
C=CCCC(=O)N[C@H]1CC[C@@]23CCCN2C(=O)CCC[C@H]3[C@H]1C	-3.1	.	.	.	.	-3.9
COC(=O)c1cn(NC(=O)c2cnccn2)c(=O)c2ccccc12	-2.3	63.0*	0.6	0.1	0.0	-0.9
CC1(C)CC(=O)N(CC(=O)N2CCN(Cc3ccccc3)CC2)c2ccccc2S1(=O)=O	-5.5	.	.	.	.	-0.1
CC1=NN(c2ccc([N+](=O)[O-])cc2)C(=O)/C1=C\N(C)C	0.3	4.7	-2.7	-2.7	0.0	-2.0
COCC(=O)N(C)C[C@H]1Oc2cc(C#CCC(C)C)ccc2S(=O)(=O)N([C@H](C)CO)C[C@H]1C	.	-4.6	.	.	.	.
CC(O)(c1ccccc1)c1ccc2ccccc2n1 (stereo not given)	6.3	-3.7	-0.7	44.7*	.	9.3
Cc1c2ccccc2cc[n+]1CCCS(=O)(=O)[O-]	0.1	.	-2.3	-1.7	0.0	-0.2
CCCCc1ccc(S(=O)(=O)Nc2nnc(C)s2)cc1	2.1	-3.0	-4.7	51.9*	0.0	9.0
CC(C)CC#Cc1ccc2c(c1)O[C@H](CN(C)Cc1ccccn1)[C@H](C)CN([C@H](C)CO)S2(=O)=O	.	-9.1	.	.	.	.
O=[N+]([O-])c1ccc(O)c(-c2nn[nH]n2)c1	-7.0	63.5*	-0.7	-3.0	2.0	-1.2
Cc1ccc(-c2ccnc(-c3ccc(O)cc3)n2)cc1	-6.7	4.7	-1.5	10.8	0.0	-3.0
C[C@H]1CN([C@@H](C)CO)S(=O)(=O)c2ccc(C3=CCCC3)cc2O[C@@H]1CN(C)S(=O)(=O)c1ccc(F)cc1	.	4.5	.	.	.	.

Screening results (PubChem BioAssay)
